Source: ChEMBL document CHEMBL1158823, “Extraction, hemisynthesis, and synthesis of canthin-6-one analogues. Evaluation of their antifungal activities” (2005)
In brackets after ≈: the same amount, converted by molar mass.

How the values were obtained:
Assay type in all cases: functional
[1] = system: Trichophyton mentagrophytes; test: Antifungal activity against Trichophyton mentagrophytes var. interdigitale CPCM 06.99
In short: (§1)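 Bioautographic assay, with the minimal inhibitory concentration (MIC) estimated from it.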

Saccharomyces cerevisiae = test: Antifungal activity against Saccharomyces cerevisiae ATCC 26.01; in short: as §1
Cryptococcus neoformans = test: Antifungal activity against Cryptococcus neoformans H99; in short: as §1
Aspergillus fumigatus = test: Antifungal activity against Aspergillus fumigatus 04-486; in short: as §1
Candida albicans = test: Antifungal activity against Candida albicans ATCC 10231
In short: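 Bioautographic assay against Candida albicans CIP 4872 (also listed as ATCC 10231 and NIH 3147), with the minimal inhibitory concentration (MIC) estimated.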

SMILES: O=c1ccc2c3c(cc[n+]2[O-])c2ccccc2n13
- MIC [1]: > 200 µM
- MIC (Saccharomyces cerevisiae; read-out: MIC): 53 µM (≈ 12.5 µg/mL)
- MIC (Cryptococcus neoformans; var grubii H99, read-out: MIC): > 200 µM
- MIC (Aspergillus fumigatus): > 200 µM
- MIC (Candida albicans; read-out: MIC): > 200 µM

SMILES: COc1ccc2c(c1)c1ccnc3ccc(=O)n2c31
- MIC [1]: > 200 µM
- MIC (Saccharomyces cerevisiae; read-out: MIC): 50 µM (≈ 12.5 µg/mL)
- MIC (Cryptococcus neoformans; var grubii H99, read-out: MIC): 200 µM (≈ 50.1 µg/mL)
- MIC (Aspergillus fumigatus): > 200 µM
- MIC (Candida albicans; read-out: MIC): 100 µM (≈ 25 µg/mL)

SMILES: O=c1ccc2c3c(cc[n+]2CCBr)c2ccccc2n13
- MIC [1]: > 200 µM
- MIC (Saccharomyces cerevisiae; read-out: MIC): 7.7 µM
- MIC (Cryptococcus neoformans; var grubii H99, read-out: MIC): > 200 µM
- MIC (Aspergillus fumigatus): > 200 µM
- MIC (Candida albicans; read-out: MIC): > 200 µM

SMILES: COc1c2c(c3ccc(=O)oc3c1/C=C\C(C)(C)O)OC(C)(C)C=C2
- MIC (Saccharomyces cerevisiae; read-out: MIC): > 200 µM
- MIC (Cryptococcus neoformans; var grubii H99, read-out: MIC): > 200 µM
- MIC (Aspergillus fumigatus): > 200 µM
- MIC (Candida albicans; read-out: MIC): 146 µM (≈ 50 µg/mL)

SMILES: O=c1ccc2nccc3c4ccc(F)cc4n1c23
- MIC (Saccharomyces cerevisiae): 13.1 µM (≈ 3.12 µg/mL)
- MIC (Cryptococcus neoformans; var grubii H99): 13.1 µM (≈ 3.12 µg/mL)
- MIC (Candida albicans): 13.1 µM (≈ 3.12 µg/mL)

SMILES: Cc1cc2c3ccccc3n3c(=O)ccc(n1)c23
- MIC (Saccharomyces cerevisiae): > 200 µM
- MIC (Cryptococcus neoformans; var grubii H99): > 200 µM
- MIC (Candida albicans): > 200 µM

SMILES: CCCC[n+]1ccc2c3ccccc3n3c(=O)ccc1c23
- MIC [1]: > 200 µM
- MIC (Saccharomyces cerevisiae; read-out: MIC): 124 µM
- MIC (Cryptococcus neoformans; var grubii H99, read-out: MIC): > 200 µM
- MIC (Aspergillus fumigatus): > 200 µM
- MIC (Candida albicans; read-out: MIC): 124 µM

SMILES: Nc1cc(=O)n2c3ccccc3c3ccnc1c32
- MIC [1]: 106 µM (≈ 24.9 µg/mL)
- MIC (Saccharomyces cerevisiae; read-out: MIC): 53.2 µM (≈ 12.5 µg/mL)
- MIC (Cryptococcus neoformans; var grubii H99, read-out: MIC): 106 µM (≈ 24.9 µg/mL)
- MIC (Aspergillus fumigatus): > 200 µM
- MIC (Candida albicans; read-out: MIC): 53.2 µM (≈ 12.5 µg/mL)

SMILES: COc1cc2nccc3c4ccccc4n(c1=O)c23 [5-METHOXYCANTHINONE]
- MIC [1]: 6.3 µM (≈ 1.58 µg/mL)
- MIC (Saccharomyces cerevisiae; read-out: MIC): 50 µM (≈ 12.5 µg/mL)
- MIC (Cryptococcus neoformans; var grubii H99, read-out: MIC): 50 µM (≈ 12.5 µg/mL)
- MIC (Aspergillus fumigatus): 50 µM (≈ 12.5 µg/mL)
- MIC (Candida albicans; read-out: MIC): > 200 µM

SMILES: COc1c2c(c3ccc(=O)oc3c1/C=C/C(C)(C)O)OC(C)(C)C=C2 [AVICENNOL]
- MIC (Saccharomyces cerevisiae; read-out: MIC): > 200 µM
- MIC (Cryptococcus neoformans; var grubii H99, read-out: MIC): > 200 µM
- MIC (Aspergillus fumigatus): > 200 µM
- MIC (Candida albicans; read-out: MIC): 146 µM (≈ 50 µg/mL)

SMILES: O=c1ccc2nccc3c4ccccc4n1c23 [CANTHIN-6-ONE]
- MIC [1]: 7.1 µM (≈ 1.56 µg/mL)
- MIC (Saccharomyces cerevisiae; read-out: MIC): 14.2 µM (≈ 3.13 µg/mL)
- MIC (Cryptococcus neoformans; var grubii H99, read-out: MIC): 14.2 µM (≈ 3.13 µg/mL)
- MIC (Aspergillus fumigatus): 14.2 µM (≈ 3.13 µg/mL)
- MIC (Candida albicans; read-out: MIC): 56.8 µM (≈ 12.5 µg/mL)

SMILES: CC(=O)N1CCN(c2ccc(OCC3COC(Cn4ccnc4)(c4ccc(Cl)cc4Cl)O3)cc2)CC1 (centres undefined) [KETOCONAZOLE]
- MIC [1]: 23.5 µM (≈ 12.5 µg/mL)
- MIC (Saccharomyces cerevisiae; read-out: MIC): 5.9 µM (≈ 3.14 µg/mL)
- MIC (Cryptococcus neoformans; var grubii H99, read-out: MIC): 5.9 µM (≈ 3.14 µg/mL)
- MIC (Aspergillus fumigatus): 94.2 µM (≈ 50.1 µg/mL)
- MIC (Candida albicans; read-out: MIC): 2.9 µM (≈ 1.54 µg/mL)
